Source: ChEMBL document CHEMBL1156778, “Synthesis and structure-activity studies of biphenyl analogues of the tuberculosis drug (6S)-2-nitro-6-{[4-(trifluoromethoxy)benzyl]oxy}-6,7-dihydro-5H-imidazo[2,1-b][1,3]oxazine (PA-824)” (J Med Chem, 2010)
Converted amounts (≈) assume the structure as drawn.

Tests used:
[1] = tested on: Mycobacterium tuberculosis; assay: Antitubercular activity against Mycobacterium tuberculosis H37Rv in aerobic condition after 7 days by microplate alamar blue assay; type: functional; conditions: 168 h
Method in brief: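 M. tuberculosis H37Rv, replicating culture; 8-day microplate assay with Alamar blue added on day 7 to read growth. […] Mean of at least two independent determinations ± SD.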

[2] = tested on: Mycobacterium tuberculosis; assay: Antitubercular activity against Mycobacterium tuberculosis H37Rv in anaerobic condition after 7 days by low oxygen recovery assay; type: functional; conditions: 168 h
Vero = assay: Cytotoxicity against african green monkey Vero cells after 72 hrs by MTS assay; type: cell-based; conditions: Chlorocebus sabaeus
Method in brief: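 VERO cells (CCL-81), 72 h exposure, tetrazolium dye read-out.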

[3] = Metabolic stability in pooled human liver microsomes assessed as compound remaining after 1 hr by LC-MS-MS; type: ADME, Microsome; conditions: read-out: Stability
Method in brief: (§1)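 Test compound at 1 μM with pooled CD-1 mouse or human liver microsomes (0.5 mg/mL protein) and NADPH-regenerating system (3.3 mM MgCl2, 3.3 mM G6P, 0.4 U/mL G6PD, 1.3 mM NADP+) in 75 mM phosphate, pH 7.4, 0.5% DMSO, 37 °C. Stopped at 0 and 60 min with MeCN containing metoprolol internal standard. LC-MS/MS (ESI, SRM), duplicates. % remaining = 100 × mean peak-area ratio at 60 min / at 0 min.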

[4] = Metabolic stability in pooled CD1 mouse liver microsomes assessed as compound remaining after 1 hr by LC-MS-MS; type: ADME, Microsome; conditions: read-out: Stability; method in brief: as §1
[5] = tested on: Mycobacterium tuberculosis; assay: Antitubercular activity against Mycobacterium tuberculosis H37Rv infected in BALB/c mouse assessed as ratio of lung CFU for compound to lung CFU for PA-824 at 100 mg/kg, po daily for 5 days a week for 3 weeks; type: functional
[6] = tested on: Mycobacterium tuberculosis; assay: Antitubercular activity against Mycobacterium tuberculosis H37Rv infected in BALB/c mouse measured per mouse at 100 mg/kg, po daily for 5 days a week for 3 weeks; type: functional

SMILES | MIC [1] [µM] | MIC [2] [µM] | IC50 (Vero) [µM] | remaining at 1 h [3] [%] | remaining at 1 h [4] [%] | fold change (FC) [5] | CFU [6]
O=[N+]([O-])c1cn2c(n1)OC[C@@H](OCc1ccc(-c3ccc(OC(F)(F)F)cc3Cl)cc1)C2 | 0.04 (≈ 0.0188 µg/mL) | 0.78 (≈ 0.366 µg/mL) | > 125 | 91 | 86 | 23 | 390
O=[N+]([O-])c1cn2c(n1)OC[C@@H](OCc1ccc(-c3ccc(OC(F)(F)F)cc3F)cc1)C2 | 0.045 (≈ 0.0204 µg/mL) | 0.72 (≈ 0.326 µg/mL) | > 125 | 88 | 89 | 46 | 39
O=[N+]([O-])c1cn2c(n1)OC[C@@H](OCc1ccc(-c3ccccc3OCCCO)cc1)C2 | 0.34 (≈ 0.145 µg/mL) | 2.7 (≈ 1.15 µg/mL) | > 125 | 59 | 21 | <0.01 | 1100000
O=[N+]([O-])c1cn2c(n1)OC[C@@H](OCc1ccc(-c3ccc(OC(F)F)cc3)cc1)C2 | 0.05 (≈ 0.0209 µg/mL) | 0.77 (≈ 0.321 µg/mL) | > 125 | 94 | 77 | 8.5 | 1100
O=[N+]([O-])c1cn2c(n1)OC[C@@H](OCc1ccc(-c3ccc(CNc4ccccc4)cc3)cc1)C2 | 0.06 (≈ 0.0274 µg/mL) | 0.63 (≈ 0.288 µg/mL) | > 125 | 12 | 52 | 0.03 | 500000
COc1c(F)cc(F)cc1-c1ccc(CO[C@@H]2COc3nc([N+](=O)[O-])cn3C2)cc1 | 0.04 (≈ 0.0167 µg/mL) | 0.86 (≈ 0.359 µg/mL) | > 125 | 72 | 2 | 0.4 | 200000
COc1ccc(-c2ccc(CO[C@@H]3COc4nc([N+](=O)[O-])cn4C3)cc2)cc1F | 0.04 (≈ 0.016 µg/mL) | 1.9 (≈ 0.759 µg/mL) | > 125 | 80 | 50 | 0.02 | 850000
COc1cccc(F)c1-c1ccc(CO[C@@H]2COc3nc([N+](=O)[O-])cn3C2)cc1 | 0.13 (≈ 0.0519 µg/mL) | 0.81 (≈ 0.323 µg/mL) | > 125 | 91 | 0 | 0.07 | 1100000
O=[N+]([O-])c1cn2c(n1)OC[C@@H](OCc1ccc(-c3ccc(Cl)c(OC(F)(F)F)c3)cc1)C2 | 0.04 (≈ 0.0188 µg/mL) | 0.95 (≈ 0.446 µg/mL) | > 125 | 95 | 92 | 9.7 | 360
O=[N+]([O-])c1cn2c(n1)OC[C@@H](OCc1ccc(-c3ccc(OCCCN4CCOCC4)cc3)cc1)C2 | 0.097 (≈ 0.048 µg/mL) | 1 (≈ 0.495 µg/mL) | > 125 | 11 | 14 | 0.05 | 310000
O=[N+]([O-])c1cn2c(n1)OC[C@@H](OCc1ccc(-c3cccc(OCc4ccccc4)c3)cc1)C2 | 0.12 (≈ 0.0549 µg/mL) | 0.88 (≈ 0.403 µg/mL) | > 125 | 64 | 50 | 0.66 | 120000
